Experimental findings from ChEMBL document CHEMBL2346606, “Inhibitors of the TAM subfamily of tyrosine kinases: synthesis and biological evaluation” (Eur J Med Chem, 2013) are described below.

The target of data set [1] is T1, Tyrosine-protein kinase ABL1 (Homo sapiens, UniProt P00519). Briefly: Binding affinity to phosphorylated ABL1 (unknown origin) after 1 hr.
Data set [2] deals with HT-29. Briefly: Growth inhibition of human HT-29 cells at 10 uM after 72 hrs by […] assay relative to control. The note with it: HT-29, 72 h, read-out: GI. The class given is functional. Put shortly: (§1)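 HT29, MCF7 and PC-3 cells were grown in RPMI, plated, and treated 24 h later with compound in DMSO at 10^-5 M (DMSO controls, 1% final). After 72 h exposure, MTS reagent was added for 3 h at 37 °C and absorbance read at 490 nm. Proliferation inhibition = [1 − OD treated/OD control] × 100, triplicate experiments.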

For data set [3], the system named is PC-3. Briefly: Growth inhibition of human PC3 cells at 10 uM after 72 hrs by […] assay relative to control. The class given is functional. The following applies: PC-3, 72 h, read-out: GI. Put shortly: as §1
A general note: Formazan colour is commonly taken as a measure of viable cells.

The target in data set [4] is Hepatocyte growth factor receptor (Homo sapiens, UniProt P08581). Briefly: Binding affinity to MET (unknown origin) after 1 hr.
A short description of data set [5]: Growth inhibition of African green monkey Vero cells at 10 uM after 72 hrs by […] assay relative to control. The class given is cell-based. The following applies: chlorocebus sabaeus, read-out: GI. In short, it runs like this:
(§2)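 KB and Vero cells were grown in D-MEM with 10% FCS and antibiotics under 5% CO2, plated, then dosed 24 h later at 10^-5 M from DMSO (controls 1% DMSO). After 72 h, MTS was added for 3 h at 37 °C and A490 read. Inhibition = (1 − OD treated/OD control) × 100, in triplicate.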

Data set [6] addresses T2, Tyrosine-protein kinase receptor TYRO3 (Homo sapiens, UniProt Q06418).
T2 sequence (Q06418 whole entry): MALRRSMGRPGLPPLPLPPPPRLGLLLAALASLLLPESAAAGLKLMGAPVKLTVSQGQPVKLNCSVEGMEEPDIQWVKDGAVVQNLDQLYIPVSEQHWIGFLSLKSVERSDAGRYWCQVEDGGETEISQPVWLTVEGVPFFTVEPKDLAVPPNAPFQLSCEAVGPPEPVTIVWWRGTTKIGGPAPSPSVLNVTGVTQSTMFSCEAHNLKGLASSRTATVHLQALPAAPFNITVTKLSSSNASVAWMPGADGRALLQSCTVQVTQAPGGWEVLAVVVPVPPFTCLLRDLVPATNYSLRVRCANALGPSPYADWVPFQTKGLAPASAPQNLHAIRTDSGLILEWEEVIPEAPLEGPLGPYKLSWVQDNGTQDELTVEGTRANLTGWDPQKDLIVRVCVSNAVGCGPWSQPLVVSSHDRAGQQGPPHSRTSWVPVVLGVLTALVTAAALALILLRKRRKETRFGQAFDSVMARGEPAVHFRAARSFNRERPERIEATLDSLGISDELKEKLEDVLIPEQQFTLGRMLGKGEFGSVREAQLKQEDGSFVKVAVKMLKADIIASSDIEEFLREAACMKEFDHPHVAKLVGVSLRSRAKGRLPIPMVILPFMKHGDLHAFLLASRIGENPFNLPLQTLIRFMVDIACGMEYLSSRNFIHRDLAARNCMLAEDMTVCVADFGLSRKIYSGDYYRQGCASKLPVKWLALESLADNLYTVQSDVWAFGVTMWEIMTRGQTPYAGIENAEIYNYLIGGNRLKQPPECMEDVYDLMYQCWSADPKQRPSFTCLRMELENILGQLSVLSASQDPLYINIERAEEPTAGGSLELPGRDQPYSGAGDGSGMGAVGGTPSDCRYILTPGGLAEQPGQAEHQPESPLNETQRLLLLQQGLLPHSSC
Briefly: Binding affinity to TYRO3 (unknown origin) after 1 hr.

Data set [7] relates to KB. Briefly: Growth inhibition of human KB cells at 10 uM after 72 hrs by […] relative to control. The class given is functional. The following applies: read-out: GI. Put shortly:
as §2

Data set [8] deals with T1, Tyrosine-protein kinase ABL1. Briefly: Binding affinity to non phosphorylated ABL1 (unknown origin) after 1 hr.
Data set [9] relates to MCF7. Briefly: Growth inhibition of human MCF7 cells at 10 uM after 72 hrs by […] assay relative to control. The class given is functional. The following applies: MCF7, 72 h, read-out: GI. Put shortly:
as §1

Data set [10] concerns the target T3, Tyrosine-protein kinase receptor UFO (Homo sapiens, UniProt P30530).
T3 sequence (P30530 whole entry): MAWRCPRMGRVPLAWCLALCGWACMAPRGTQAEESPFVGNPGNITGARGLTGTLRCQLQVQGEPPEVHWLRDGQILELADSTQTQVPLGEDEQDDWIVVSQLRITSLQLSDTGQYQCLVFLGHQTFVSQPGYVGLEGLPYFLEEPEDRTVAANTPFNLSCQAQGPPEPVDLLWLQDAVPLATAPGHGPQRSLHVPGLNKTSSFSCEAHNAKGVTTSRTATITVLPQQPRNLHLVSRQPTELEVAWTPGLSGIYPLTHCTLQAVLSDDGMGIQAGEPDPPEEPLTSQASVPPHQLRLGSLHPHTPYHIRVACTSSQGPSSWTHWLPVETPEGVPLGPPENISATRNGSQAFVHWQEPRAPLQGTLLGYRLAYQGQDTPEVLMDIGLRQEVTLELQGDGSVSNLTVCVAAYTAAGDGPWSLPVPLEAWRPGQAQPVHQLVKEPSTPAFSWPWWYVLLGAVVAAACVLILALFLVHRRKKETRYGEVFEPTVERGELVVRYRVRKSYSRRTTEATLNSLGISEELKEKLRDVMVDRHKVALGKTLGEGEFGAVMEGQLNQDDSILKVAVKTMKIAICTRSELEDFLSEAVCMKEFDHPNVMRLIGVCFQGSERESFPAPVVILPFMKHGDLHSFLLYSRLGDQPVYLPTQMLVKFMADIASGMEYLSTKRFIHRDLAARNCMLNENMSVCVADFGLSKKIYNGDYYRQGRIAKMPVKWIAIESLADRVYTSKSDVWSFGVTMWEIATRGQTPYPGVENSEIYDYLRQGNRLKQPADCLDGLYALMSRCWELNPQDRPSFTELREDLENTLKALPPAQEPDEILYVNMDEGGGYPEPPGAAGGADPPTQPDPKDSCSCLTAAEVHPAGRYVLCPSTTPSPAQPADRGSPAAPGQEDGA
Briefly: Binding affinity to AXL (unknown origin) after 1 hr.

Data set [11] deals with T4, Tyrosine-protein kinase Mer (Homo sapiens, UniProt Q12866).
T4 sequence (Q12866 whole entry): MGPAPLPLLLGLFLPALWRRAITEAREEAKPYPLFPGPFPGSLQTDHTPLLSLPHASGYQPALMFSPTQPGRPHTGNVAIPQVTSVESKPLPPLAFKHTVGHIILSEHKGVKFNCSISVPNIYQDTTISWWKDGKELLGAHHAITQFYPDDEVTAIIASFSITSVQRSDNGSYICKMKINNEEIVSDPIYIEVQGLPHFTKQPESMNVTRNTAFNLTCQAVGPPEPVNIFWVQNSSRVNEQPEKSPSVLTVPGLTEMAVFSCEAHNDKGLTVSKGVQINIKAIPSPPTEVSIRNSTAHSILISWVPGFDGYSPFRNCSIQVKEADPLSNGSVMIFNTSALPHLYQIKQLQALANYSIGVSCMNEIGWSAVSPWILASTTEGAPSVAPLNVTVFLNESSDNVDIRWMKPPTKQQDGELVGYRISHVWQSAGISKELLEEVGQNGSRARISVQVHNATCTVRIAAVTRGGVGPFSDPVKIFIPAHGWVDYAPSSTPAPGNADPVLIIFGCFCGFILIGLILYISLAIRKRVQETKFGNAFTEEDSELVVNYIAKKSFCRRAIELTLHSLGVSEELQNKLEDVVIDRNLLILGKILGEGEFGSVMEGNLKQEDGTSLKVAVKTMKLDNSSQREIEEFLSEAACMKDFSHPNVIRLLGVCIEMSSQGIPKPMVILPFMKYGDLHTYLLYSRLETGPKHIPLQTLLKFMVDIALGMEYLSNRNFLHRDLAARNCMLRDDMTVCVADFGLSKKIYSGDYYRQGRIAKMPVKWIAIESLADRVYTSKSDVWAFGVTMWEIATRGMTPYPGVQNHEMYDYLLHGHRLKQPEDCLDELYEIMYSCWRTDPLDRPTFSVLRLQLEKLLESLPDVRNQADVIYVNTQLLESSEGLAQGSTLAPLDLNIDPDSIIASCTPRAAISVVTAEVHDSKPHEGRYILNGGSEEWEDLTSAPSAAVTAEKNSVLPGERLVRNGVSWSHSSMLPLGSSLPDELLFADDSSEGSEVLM
Briefly: Binding affinity to MER (unknown origin) after 1 hr.

Data set [12] deals with T5, Tyrosine-protein kinase receptor TYRO3 (Homo sapiens) (UniProt Q06418).
T5 sequence (whole entry): T2 sequence (Q06418 whole entry)
Briefly: Inhibition of TYRO3 (unknown origin) at 200 nM relative to control.

The target in data set [13] is T6, Tyrosine-protein kinase Mer (Homo sapiens) (UniProt Q12866).
T6 sequence (whole entry): T4 sequence (Q12866 whole entry)
Briefly: Inhibition of MER (unknown origin) at 200 nM relative to control.

Bounds are passed on as bounds.

Sequence of Hepatocyte growth factor receptor (P08581 whole entry): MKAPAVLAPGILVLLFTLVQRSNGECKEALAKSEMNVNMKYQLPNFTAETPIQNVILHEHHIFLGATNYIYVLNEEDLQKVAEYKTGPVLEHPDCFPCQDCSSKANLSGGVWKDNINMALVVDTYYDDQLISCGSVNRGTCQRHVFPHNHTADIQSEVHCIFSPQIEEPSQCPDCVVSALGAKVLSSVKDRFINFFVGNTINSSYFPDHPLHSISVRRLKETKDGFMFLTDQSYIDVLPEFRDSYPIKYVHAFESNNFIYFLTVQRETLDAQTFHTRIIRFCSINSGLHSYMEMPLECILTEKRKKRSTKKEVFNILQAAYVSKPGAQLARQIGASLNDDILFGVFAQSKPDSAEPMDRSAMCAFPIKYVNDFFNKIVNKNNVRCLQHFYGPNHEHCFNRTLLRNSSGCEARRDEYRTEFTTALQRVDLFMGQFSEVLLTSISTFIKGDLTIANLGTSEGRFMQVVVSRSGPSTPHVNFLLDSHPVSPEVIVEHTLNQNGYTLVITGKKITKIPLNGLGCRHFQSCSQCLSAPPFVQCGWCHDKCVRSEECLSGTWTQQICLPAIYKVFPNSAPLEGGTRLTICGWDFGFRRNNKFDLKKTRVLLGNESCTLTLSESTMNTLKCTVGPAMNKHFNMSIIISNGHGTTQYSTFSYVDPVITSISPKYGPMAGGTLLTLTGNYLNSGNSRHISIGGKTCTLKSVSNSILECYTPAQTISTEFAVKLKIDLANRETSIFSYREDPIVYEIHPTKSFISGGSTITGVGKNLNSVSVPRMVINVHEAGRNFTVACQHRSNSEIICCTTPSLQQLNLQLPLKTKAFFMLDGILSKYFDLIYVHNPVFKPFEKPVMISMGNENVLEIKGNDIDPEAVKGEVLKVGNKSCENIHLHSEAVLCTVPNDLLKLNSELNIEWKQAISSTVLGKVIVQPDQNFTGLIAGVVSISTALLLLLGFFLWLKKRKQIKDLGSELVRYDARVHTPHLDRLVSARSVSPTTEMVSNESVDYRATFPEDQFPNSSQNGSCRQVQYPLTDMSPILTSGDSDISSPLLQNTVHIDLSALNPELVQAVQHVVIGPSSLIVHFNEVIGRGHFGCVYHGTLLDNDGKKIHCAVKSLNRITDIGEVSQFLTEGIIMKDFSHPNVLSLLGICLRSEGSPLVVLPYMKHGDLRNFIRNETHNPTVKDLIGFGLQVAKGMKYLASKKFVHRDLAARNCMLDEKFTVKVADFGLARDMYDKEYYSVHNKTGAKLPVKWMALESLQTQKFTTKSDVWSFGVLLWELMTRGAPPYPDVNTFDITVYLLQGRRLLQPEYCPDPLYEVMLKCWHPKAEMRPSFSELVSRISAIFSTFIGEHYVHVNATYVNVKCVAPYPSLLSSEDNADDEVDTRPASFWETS
T1 sequence (P00519 whole entry): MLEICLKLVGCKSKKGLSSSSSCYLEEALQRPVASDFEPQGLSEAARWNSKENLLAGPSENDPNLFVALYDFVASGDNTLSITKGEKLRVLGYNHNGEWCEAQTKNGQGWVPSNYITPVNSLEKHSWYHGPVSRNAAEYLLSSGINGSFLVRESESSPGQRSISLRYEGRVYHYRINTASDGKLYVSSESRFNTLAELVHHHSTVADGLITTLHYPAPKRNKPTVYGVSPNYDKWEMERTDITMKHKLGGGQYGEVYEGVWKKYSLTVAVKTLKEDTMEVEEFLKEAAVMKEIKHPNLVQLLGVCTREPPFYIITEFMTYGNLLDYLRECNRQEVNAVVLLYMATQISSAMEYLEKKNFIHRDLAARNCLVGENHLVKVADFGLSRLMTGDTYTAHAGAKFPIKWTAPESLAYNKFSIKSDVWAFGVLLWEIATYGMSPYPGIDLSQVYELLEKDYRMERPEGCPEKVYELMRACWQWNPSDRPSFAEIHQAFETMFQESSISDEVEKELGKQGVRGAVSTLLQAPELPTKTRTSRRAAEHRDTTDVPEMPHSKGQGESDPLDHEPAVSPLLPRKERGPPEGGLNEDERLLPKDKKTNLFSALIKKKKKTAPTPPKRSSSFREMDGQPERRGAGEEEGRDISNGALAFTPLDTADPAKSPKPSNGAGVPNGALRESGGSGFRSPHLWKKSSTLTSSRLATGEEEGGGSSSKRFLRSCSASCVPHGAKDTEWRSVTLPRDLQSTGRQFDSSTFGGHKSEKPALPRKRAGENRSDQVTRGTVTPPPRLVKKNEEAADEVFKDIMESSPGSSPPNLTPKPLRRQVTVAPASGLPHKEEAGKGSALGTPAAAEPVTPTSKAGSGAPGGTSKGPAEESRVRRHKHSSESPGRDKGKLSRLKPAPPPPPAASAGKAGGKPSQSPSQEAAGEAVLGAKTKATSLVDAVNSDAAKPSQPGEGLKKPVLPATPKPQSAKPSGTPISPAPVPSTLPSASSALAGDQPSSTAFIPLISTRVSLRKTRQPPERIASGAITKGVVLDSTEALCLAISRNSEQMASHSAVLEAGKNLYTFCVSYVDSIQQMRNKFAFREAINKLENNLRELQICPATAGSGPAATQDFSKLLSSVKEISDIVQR

The term Kd denotes the constant that tells how readily two partners part at equilibrium. For `O=C(Nc1ccc(Oc2ncnc3[nH]cnc23)c(F)c1)c1cccn(-c2cccc(F)c2)c1=O`, the equilibrium dissociation constant (Kd) in data set [1] was determined as 3300 nM; in [4], 440 nM; in data set [6], 900 nM; in [8], 320 nM. Also, the inhibition of growth at 10 µM in data set [2], in [3], in data set [7] and in [9] was less than 10% throughout. For the same compound, the inhibition at 72 h, 10 µM in [5] was less than 10%.
In the case of `O=C(Nc1ccc(Oc2ncnc3nc[nH]c23)c(F)c1)c1cccn(-c2ccc(F)cc2)c1=O`, the Kd in data set [1] was 40000 nM; in data set [10] it was 39 nM; in [4], 65 nM; in [11], 42 nM; in data set [6], 200 nM; in data set [8], 6600 nM. For the same compound, the inhibition of growth at 10 µM in data set [2], in [3], in data set [7] and in [9] was less than 10% in each case. Besides, in data set [5], the inhibition at 72 h, 10 µM was less than 10%.
For `CC(C)[S+]([O-])c1ccccc1Nc1nc(Nc2ccc(CN3CCN(C)CC3)cc2)ncc1Cl` (centres undefined), the inhibition is more than 50% in [12] and more than 90% in data set [13].
`O=C(Nc1ccc(Oc2ncnc3nc[nH]c23)c(F)c1)c1cccn(-c2ccc(C(F)(F)F)cc2)c1=O`: the inhibition of growth at 10 µM in data set [2], in [3], in data set [7] and in data set [9] was less than 10% throughout. Further, the Kd in [4] turned out to be 150 nM; in data set [6] it was 2900 nM. For the same compound, in data set [5], the inhibition at 72 h, 10 µM was less than 10%.
